Converted amounts (≈) assume the structure as drawn. The source made the active and inactive calls. No cut-off for these calls is given here.
Tests used:
[1] = AUC (0 to 480 min) in mouse prostate at 23 umol/kg, ip administered as bolus by LC-MS analysis; type: ADME, organism-based, Prostate gland; parameters: dose 23 umol/kg, time < 8 hr, route intraperitoneal; details: in vivo, 8 h
How it was run: (§1)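 Male adult mice (25 ± 5 g) given a single i.p. bolus at 23 µmol/kg. The dosing solution was 1.36 mM in 10% (v/v) DMSO, 20% (w/v) hydroxypropyl-β-cyclodextrin and 0.9% NaCl. Animals were decapitated at seven time points from 10 to 480 min. Plasma and tissues were acetonitrile-precipitated with repaglinide internal standard and analysed by LC-MS. Parameters were derived from concentration–time data, mean ± SEM (n=3).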

[2] = Fraction unbound in mouse plasma at 23 umol/kg, ip administered as bolus by LC-MS analysis; type: ADME, organism-based
How it was run: (§2)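 Unbound fraction was measured by equilibrium dialysis at 100 µM in mouse plasma and in brain, liver, kidney, heart and prostate homogenates.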

[3] = target: T1, Large neutral amino acids transporter small subunit 1 (Homo sapiens, UniProt Q01650); assay: Competitive binding to LAT1 in human MCF7 cells at 100 uM after 30 mins in presence of OATP 1B1/1B3 inhibitor rifampicin by HPLC analysis; type: cell-based
How it was run: (§3)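 MCF-7 cells incubated 30 min at 37 °C in HBSS (pH 7.4) holding 100 µM test compound plus 500 µM competitor. Cells washed three times with ice-cold HBSS and lysed in 0.1 M NaOH. Cell-associated compound measured by HPLC against a lysate-spiked standard curve and normalised to protein. Mean ± SD, n=3.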

[4] = Aqueous solubility of the compound measured after 4 hrs by HPLC method; type: physicochemical
[5] = AUC (0 to 480 min) in mouse plasma at 23 umol/kg, ip administered as bolus by LC-MS analysis; type: ADME, organism-based; parameters: dose 23 umol/kg, time < 8 hr, route intraperitoneal; details: in vivo, 8 h; how it was run: as §1
[6] = Unbound AUC (0 to 480 mins) in mouse kidney at 23 umol/kg, ip administered as bolus by LC-MS analysis; type: ADME, organism-based; details: in vivo
How it was run: (§4)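 Male mice (25 ± 5 g) dosed i.p. as a bolus at 23 µmol/kg in DMSO/hydroxypropyl-β-cyclodextrin/saline vehicle, sampled at time points 10–480 min; plasma and tissue homogenates (1:3 water) analysed by LC-MS. […] Mean ± SEM.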

[7] = Fraction unbound in mouse prostate at 23 umol/kg, ip administered as bolus by LC-MS analysis; type: ADME, organism-based, Prostate gland; how it was run: as §2
[8] = target: T1, Large neutral amino acids transporter small subunit 1; assay: Drug uptake in human MCF7 cells assessed as LAT1 mediated drug transport per mg of protein at 100 uM measured 30 mins after cold wash by HPLC analysis; type: ADME, cell-based; details: mcf7, 0.5 h
How it was run: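 MCF-7 monolayers were incubated with 100 µM compound in HBSS at 37 °C for 5 or 30 min. Cells got three washes with ice-cold or warm (37 °C) HBSS; in the warm 30 min arm they were washed after 5 min and again after 30 min. Lysates (0.1 M NaOH) were quantified by HPLC-UV against a spiked lysate standard curve and normalised to protein (Bio-Rad assay).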

[9] = target: T1, Large neutral amino acids transporter small subunit 1; assay: Competitive binding to LAT1 in human MCF7 cells at 100 uM after 30 mins in presence of unselective OATP substrate L-thyroxine by HPLC analysis; type: cell-based; how it was run: as §3
MCF7 = assay: Antiproliferative activity against human MCF7 cells assessed as reduction in cell viability at 25 measured after 72 hrs by resazurin dye-based fluorimetric analysis; type: functional
How it was run: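 MCF-7 cells were seeded at 2 × 10^4 cells/well on collagen-coated plates and treated one day later. Agents were given alone or combined (25 or 100 µM with 100 µM partner drug) in growth medium for 3 days. Viability was read daily by resazurin fluorescence (ex 560/em 590 nm) and expressed relative to untreated controls.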

[10] = target: T1, Large neutral amino acids transporter small subunit 1; assay: Competitive binding to LAT1 in human MCF7 cells at 100 uM after 30 mins in presence of MCT1 inhibitor phloretin by HPLC analysis; type: cell-based; how it was run: as §3
[11] = Unbound AUC (0 to 480 mins) in mouse prostate at 23 umol/kg, ip administered as bolus by LC-MS analysis; type: ADME, organism-based, Prostate gland; details: in vivo; how it was run: as §4
[12] = Plasma concentration in mouse at 23 umol/kg, ip measured after 10 mins; type: ADME, organism-based
Mus musculus = assay: Binding affinity to LAT1 in mouse brain assessed as inhibition of [14C]-L-leucine uptake at 23 umol/kg, ip measured 180 mins post perfusion with [14C]-L-leucine; type: functional; details: 3 h
How it was run: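 Mice under ketamine/xylazine anaesthesia had the right common carotid artery cannulated. Brains were perfused at 37 °C, 2.5 mL/min, for 30 s with 0.157 µM [14C]-L-leucine, then 2 s with analyte-free buffer at 4 °C. Perfusion took place 10 or 180 min after 23 µmol/kg i.p. dosing.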

[13] = Metabolic stability in human plasma at 37 degreeC in presence of NADPH regenerating system measured after 2 hrs by HPLC analysis; type: ADME, cell-free
[14] = Metabolic stability in mouse liver S9 fraction at 37 degreeC in presence of NADPH regenerating system measured after 2 hrs by HPLC analysis; type: ADME, subcellular; details: s9, 2 h
[15] = Tmax in mouse brain at 23 umol/kg, ip administered as bolus by LC-MS analysis; type: ADME, organism-based
How it was run: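 Adult male mice (25 ± 5 g) given a single i.p. bolus of 23 µmol/kg, dosing solution 1.36 mM in 10% (v/v) DMSO, 20% (w/v) hydroxypropyl-β-cyclodextrin, 0.9% NaCl in water. Decapitation at time points 10–480 min; plasma, brain, liver, prostate, kidney, heart collected. Acetonitrile precipitation with repaglinide internal standard, LC-MS (ESI positive). tmax and t½β taken from concentration-time data; mean ± SEM, n=3.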

[16] = target: T2, Large neutral amino acids transporter small subunit 2 (Homo sapiens) (UniProt Q9UHI5); assay: Competitive inhibition of [14C]-L-alanine uptake at LAT2 in human MCF7 cells at 25 uM preincubated for 5 mins followed by addition of substrate measured during 5 mins by liquid scintillation counting; type: cell-based
T2 sequence (whole entry): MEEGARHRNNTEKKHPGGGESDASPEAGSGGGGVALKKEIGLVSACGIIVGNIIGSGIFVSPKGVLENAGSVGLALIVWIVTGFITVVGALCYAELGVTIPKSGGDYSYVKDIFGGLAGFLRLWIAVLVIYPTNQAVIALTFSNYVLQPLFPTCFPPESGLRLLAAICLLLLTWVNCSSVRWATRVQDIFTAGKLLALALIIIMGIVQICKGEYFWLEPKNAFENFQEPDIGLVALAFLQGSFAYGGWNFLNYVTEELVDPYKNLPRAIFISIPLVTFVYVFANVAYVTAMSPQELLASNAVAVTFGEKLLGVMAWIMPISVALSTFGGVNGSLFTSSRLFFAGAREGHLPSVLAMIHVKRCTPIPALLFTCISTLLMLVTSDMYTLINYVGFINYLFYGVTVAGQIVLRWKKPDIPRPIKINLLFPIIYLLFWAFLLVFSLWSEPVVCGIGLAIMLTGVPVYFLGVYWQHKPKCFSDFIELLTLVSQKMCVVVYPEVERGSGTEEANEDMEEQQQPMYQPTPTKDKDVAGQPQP

[17] = target: T1, Large neutral amino acids transporter small subunit 1; assay: Competitive binding to LAT1 in human MCF7 cells at 100 uM after 30 mins in presence of OATP 1A2/2B1 inhibitor naringin by HPLC analysis; type: cell-based; how it was run: as §3
[18] = Cmax in mouse heart at 23 umol/kg, ip administered as bolus by LC-MS analysis; type: ADME, organism-based; parameters: dose 23 umol/kg, route intraperitoneal; details: in vivo; how it was run: as §1

T1 sequence (Q01650 whole entry): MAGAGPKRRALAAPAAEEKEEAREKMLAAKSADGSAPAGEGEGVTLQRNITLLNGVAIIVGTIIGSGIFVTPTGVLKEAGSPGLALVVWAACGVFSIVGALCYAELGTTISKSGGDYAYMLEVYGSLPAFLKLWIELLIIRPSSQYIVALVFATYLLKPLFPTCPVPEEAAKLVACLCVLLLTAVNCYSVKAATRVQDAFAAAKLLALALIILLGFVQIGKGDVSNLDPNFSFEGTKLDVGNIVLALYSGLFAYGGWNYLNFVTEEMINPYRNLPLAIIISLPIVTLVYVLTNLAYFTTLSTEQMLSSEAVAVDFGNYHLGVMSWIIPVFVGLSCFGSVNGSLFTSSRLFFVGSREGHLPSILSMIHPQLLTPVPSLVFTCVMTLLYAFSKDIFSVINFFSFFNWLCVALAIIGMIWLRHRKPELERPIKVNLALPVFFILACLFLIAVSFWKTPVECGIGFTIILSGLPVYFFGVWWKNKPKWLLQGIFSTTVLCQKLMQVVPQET

For `CNC(=O)COc1ccc(-c2c(C#N)c(NC(=O)c3cccc(C[C@H](N)C(=O)O)c3)n3c(nc4ccccc43)c2C#N)cc1`, the AUC [1] was 1275 nmol/g/min, the fraction unbound [2] was 0.0098 and the Activity [3] was “Active”. For the same molecule, the solubility at 4 h [4] was 1160 µg/mL (≈ 1970 µM), the AUC [5] was 795 nmol/min/mL and the fAUC [6] was 23.7 nmol/g/min. The fraction unbound [7] was 0.0144, the Drug uptake [8] was 2.63 nmol/mg and the Activity [9] was “Active”. For the same molecule, the Activity (MCF7) was 34.8%, the Activity [10] was “Active” and the fAUC [11] was 18.4 nmol/g/min. The concentration at 10 min [12] was 20 µM, the inhibition in vivo at 23 µmol/kg (Mus musculus) was 14% and the Stability [13] was “Stable”. The Stability [14] was “Stable”, the Tmax [15] was 30 min and the inhibition [16] was “inactive”. For the same molecule, the Activity [17] was “Active” and the Cmax [18] was 4.9 nmol/g.

— ChEMBL document CHEMBL4425108, “A Selective and Slowly Reversible Inhibitor of l-Type Amino Acid Transporter 1 (LAT1) Potentiates Antiproliferative Drug Efficacy in Cancer Cells” (J Med Chem, 2016)
